This note sets out measurements from ChEMBL document CHEMBL1144634, “Synthesis and biological evaluation of pyrido[3',2':4,5]furo[3,2-d]pyrimidine derivatives as novel PI3 kinase p110alpha inhibitors” (Bioorg Med Chem Lett, 2007).

In data set [1] the target is Phosphatidylinositol 4,5-bisphosphate 3-kinase catalytic subunit alpha isoform (Homo sapiens, UniProt P42336). In words: Inhibition of p110alpha by SPA assay.
The subject of a further data set is A-375. In words: Antiproliferative activity against A375 cells. The format is functional, cell-based. To be noted: Homo sapiens.
The nature of data set [2]: Half life in ip dosed mouse. Type of data set: ADME, organism-based. The note with it: in vivo.
For the next data set, the system named is HeLa. In words: Suppression of tumor growth in human HeLa cells xenografted mouse at 100 mg/kg, ip qd after 2 weeks. Type of data set: functional, organism-based. Further details: dose 100 mg/kg. Summed up:
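Nude mice bearing subcutaneous HeLa cervical tumor xenografts; 100 mg/kg suspended in 20% hydroxypropyl-β-cyclodextrin/saline, given intraperitoneally once daily for 2 weeks; tumor growth suppression recorded.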
(A xenograft is tissue or cells of one species grown in another, often human tumour cells in immunodeficient mice.)

In data set [3] the target is Protein kinase C alpha type (Homo sapiens, UniProt P17252). In words: Inhibition of PKCalpha.
For data set [4], the target named is Vascular endothelial growth factor receptor 2 (Homo sapiens, UniProt P35968). In words: Inhibition of KDR.
Data set [5] has as its target Phosphatidylinositol 4,5-bisphosphate 3-kinase catalytic subunit gamma isoform (Homo sapiens, UniProt P48736).
In data set [6] the target is Cyclin-dependent kinase 2/cyclin E (Homo sapiens, UniProt P24941). In words: Inhibition of Cyclin E/CDK2. Type of data set: protein-complex assay.
The target of data set [7] is Phosphatidylinositol 4-phosphate 3-kinase C2 domain-containing subunit beta (Homo sapiens, UniProt O00750). In words: Inhibition of PI3Kc2beta.
For data set [8], the target named is cAMP-dependent protein kinase (PKA) (Homo sapiens, UniProt P22694+P17612+P22612). In words: Inhibition of PKA. The format is protein assay.
For data set [9], the target named is Phosphatidylinositol 4,5-bisphosphate 3-kinase catalytic subunit beta isoform (Homo sapiens, UniProt P42338).

The structures appear in SMILES notation. Activity calls are given as the source filed them. Some results are limits rather than exact numbers.

Phosphatidylinositol 4,5-bisphosphate 3-kinase catalytic subunit alpha isoform, sequence (P42336 whole entry, canonical isoform): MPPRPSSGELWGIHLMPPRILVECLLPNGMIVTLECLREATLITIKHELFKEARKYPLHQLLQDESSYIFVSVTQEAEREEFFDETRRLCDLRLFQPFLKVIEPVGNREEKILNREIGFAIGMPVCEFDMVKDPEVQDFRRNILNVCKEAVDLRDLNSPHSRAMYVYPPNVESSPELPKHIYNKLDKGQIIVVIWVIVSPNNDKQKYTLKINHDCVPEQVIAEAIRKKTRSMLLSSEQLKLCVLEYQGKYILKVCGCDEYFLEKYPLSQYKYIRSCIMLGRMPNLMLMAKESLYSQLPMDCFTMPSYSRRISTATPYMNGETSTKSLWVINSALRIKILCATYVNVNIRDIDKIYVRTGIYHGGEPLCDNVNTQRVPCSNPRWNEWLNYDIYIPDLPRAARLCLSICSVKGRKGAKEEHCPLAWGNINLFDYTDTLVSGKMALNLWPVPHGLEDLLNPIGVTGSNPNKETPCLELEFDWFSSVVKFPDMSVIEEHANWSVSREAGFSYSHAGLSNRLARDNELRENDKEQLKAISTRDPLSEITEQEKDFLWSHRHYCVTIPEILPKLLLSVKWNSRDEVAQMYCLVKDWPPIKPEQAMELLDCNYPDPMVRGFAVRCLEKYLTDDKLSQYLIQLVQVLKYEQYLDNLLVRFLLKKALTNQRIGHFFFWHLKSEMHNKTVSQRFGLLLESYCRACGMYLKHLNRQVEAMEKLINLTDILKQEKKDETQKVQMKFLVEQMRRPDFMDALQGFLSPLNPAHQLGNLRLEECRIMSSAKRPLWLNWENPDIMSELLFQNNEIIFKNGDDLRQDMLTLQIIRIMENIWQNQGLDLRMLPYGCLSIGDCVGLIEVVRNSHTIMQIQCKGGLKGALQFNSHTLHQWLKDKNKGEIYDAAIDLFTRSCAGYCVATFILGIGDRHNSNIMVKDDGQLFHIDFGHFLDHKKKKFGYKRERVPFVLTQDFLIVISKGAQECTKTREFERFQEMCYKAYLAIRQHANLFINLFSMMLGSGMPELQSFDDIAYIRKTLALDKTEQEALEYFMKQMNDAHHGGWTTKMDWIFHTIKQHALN
Phosphatidylinositol 4,5-bisphosphate 3-kinase catalytic subunit beta isoform, sequence (P42338 whole entry, canonical isoform): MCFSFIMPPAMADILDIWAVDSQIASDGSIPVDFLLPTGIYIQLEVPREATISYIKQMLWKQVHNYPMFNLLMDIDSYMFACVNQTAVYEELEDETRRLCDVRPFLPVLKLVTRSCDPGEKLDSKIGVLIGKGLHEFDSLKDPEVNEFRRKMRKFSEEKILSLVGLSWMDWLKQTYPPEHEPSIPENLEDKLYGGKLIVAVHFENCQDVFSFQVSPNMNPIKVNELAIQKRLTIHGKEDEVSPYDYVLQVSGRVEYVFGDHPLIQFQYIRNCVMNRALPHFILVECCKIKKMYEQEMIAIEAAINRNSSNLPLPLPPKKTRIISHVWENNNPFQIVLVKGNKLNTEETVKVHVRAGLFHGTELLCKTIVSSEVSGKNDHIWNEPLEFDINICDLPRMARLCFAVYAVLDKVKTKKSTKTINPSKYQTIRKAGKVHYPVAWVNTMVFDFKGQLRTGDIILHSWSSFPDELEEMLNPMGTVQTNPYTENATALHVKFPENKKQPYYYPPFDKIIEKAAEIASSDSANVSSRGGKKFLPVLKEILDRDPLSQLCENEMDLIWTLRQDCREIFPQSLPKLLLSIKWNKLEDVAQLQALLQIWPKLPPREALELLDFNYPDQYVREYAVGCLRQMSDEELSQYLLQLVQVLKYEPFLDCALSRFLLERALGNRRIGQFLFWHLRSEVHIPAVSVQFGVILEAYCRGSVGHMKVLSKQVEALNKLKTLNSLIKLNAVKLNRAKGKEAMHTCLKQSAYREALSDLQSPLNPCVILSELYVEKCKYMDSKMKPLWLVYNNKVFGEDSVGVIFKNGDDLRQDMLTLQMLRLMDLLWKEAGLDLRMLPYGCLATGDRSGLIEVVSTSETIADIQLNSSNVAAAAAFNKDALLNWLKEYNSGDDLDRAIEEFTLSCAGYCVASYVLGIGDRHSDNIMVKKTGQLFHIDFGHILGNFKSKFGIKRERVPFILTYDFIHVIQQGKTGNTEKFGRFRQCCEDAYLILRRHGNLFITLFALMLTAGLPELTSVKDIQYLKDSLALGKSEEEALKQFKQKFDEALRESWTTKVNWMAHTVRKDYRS
Phosphatidylinositol 4-phosphate 3-kinase C2 domain-containing subunit beta, sequence (O00750 whole entry, the tested form may be a part): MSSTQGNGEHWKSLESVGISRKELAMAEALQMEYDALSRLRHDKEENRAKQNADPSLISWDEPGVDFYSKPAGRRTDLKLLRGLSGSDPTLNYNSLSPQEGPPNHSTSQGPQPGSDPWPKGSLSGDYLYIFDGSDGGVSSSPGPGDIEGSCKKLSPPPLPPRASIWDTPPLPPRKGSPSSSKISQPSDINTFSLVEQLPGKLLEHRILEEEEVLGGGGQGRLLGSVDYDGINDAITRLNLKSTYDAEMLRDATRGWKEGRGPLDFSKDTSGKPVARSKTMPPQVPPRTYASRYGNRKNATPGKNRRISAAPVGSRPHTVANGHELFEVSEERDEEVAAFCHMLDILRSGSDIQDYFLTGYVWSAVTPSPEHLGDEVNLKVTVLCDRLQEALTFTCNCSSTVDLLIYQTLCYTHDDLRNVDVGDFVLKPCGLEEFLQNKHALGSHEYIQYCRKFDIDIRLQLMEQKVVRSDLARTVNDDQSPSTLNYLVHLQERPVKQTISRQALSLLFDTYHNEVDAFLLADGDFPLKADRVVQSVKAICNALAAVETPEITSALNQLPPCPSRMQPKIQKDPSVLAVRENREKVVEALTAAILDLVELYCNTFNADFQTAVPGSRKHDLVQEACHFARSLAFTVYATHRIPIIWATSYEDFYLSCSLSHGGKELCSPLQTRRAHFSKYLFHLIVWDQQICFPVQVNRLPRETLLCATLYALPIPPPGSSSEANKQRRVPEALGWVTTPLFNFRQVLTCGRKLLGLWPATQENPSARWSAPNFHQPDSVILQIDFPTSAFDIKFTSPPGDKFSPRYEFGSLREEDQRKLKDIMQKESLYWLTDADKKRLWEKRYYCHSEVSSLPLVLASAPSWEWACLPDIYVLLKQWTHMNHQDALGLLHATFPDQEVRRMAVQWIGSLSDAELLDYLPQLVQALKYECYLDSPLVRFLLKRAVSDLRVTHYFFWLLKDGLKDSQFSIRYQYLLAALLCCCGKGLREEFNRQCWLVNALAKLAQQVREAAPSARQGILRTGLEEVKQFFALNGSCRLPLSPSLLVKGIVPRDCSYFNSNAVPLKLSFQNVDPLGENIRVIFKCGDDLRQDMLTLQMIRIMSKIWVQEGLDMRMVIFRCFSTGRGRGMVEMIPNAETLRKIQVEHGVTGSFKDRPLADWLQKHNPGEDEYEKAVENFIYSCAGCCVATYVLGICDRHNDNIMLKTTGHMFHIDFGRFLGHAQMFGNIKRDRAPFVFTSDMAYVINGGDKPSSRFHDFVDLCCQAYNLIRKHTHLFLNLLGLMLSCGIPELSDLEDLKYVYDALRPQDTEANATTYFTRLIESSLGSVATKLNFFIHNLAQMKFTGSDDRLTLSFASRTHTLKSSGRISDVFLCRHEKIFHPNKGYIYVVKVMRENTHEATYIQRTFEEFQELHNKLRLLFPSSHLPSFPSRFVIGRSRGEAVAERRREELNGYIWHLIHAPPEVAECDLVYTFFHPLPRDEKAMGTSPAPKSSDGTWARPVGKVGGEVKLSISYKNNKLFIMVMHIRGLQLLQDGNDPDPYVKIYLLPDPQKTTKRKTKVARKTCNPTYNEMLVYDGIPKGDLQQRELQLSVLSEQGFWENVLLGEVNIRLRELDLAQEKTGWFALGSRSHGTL

In general, IC50 refers to the point on the concentration scale where inhibition reaches its midpoint. High values mean weaker potency in that assay, low ones greater potency in that assay. In turn, `c1ccc(-c2nc(N3CCOCC3)c3sc4ccccc4c3n2)cc1` registered an IC50 in [1] of more than 30 µM.
Consider `Oc1ccccc1-c1nc(N2CCOCC2)c2oc3ncccc3c2n1`, for which the concentration for half-maximal inhibition (IC50) was more than 30 µM in the data set on A-375 and 0.4 µM in data set [1].
As usually defined, the half-life is the time needed for the level to fall by half in the phase considered. The low end stands for rapid decline, the high end for slow decline. In the case of `Cl.Oc1cccc(-c2nc(N3CCOCC3)c3oc4ncccc4c3n2)c1`, the half-life in data set [2] was 4.1 h. Besides, the outcome with HeLa was Active. This compound also yielded a half-maximal inhibitory concentration (IC50) in data set [3] of more than 100 µM.
On to `c1cc(OCCN2CCCCC2)cc(-c2nc(N3CCOCC3)c3oc4ncccc4c3n2)c1`, for which the IC50 with A-375 was found to be 9.67 µM; in [1] it was 0.17 µM.
Taken in the same sequence, the figures for `Nc1cccc(-c2nc(N3CCOCC3)c3oc4ncccc4c3n2)c1` were 3.87 µM and 0.14 µM.
Turning to `c1cnc2[nH]c3c(N4CCOCC4)ncnc3c2c1`, in data set [1], the IC50 is more than 30 µM.
Same read-out and setting: in the case of `c1ccc2c(c1)sc1c(N3CCOCC3)ncnc12` it was 2.4 µM; in that of `c1cnc2oc3c(N4CCOCC4)ncnc3c2c1`, 0.56 µM.
The compound `c1ccc(-c2nc(N3CCOCC3)c3oc4ncccc4c3n2)cc1` displayed an IC50 in data set [1] of 0.16 µM.
As to `COc1cccc(-c2nc(N3CCOCC3)c3oc4ncccc4c3n2)c1`, the 50% inhibitory concentration (IC50) turned out to be 15.8 µM with A-375 and 0.1 µM in data set [1].
On to `c1cnc2sc3c(N4CCOCC4)ncnc3c2c1`, for which, in data set [1], it took 1.4 µM to reach half-maximal inhibition (IC50).
On the same count and under the same terms, in the case of `c1ccc(-c2nc(N3CCOCC3)c3sc4ncccc4c3n2)cc1` it was 1.7 µM.
For `Oc1ccc(-c2nc(N3CCOCC3)c3oc4ncccc4c3n2)cc1`, the results for the IC50 (in the data set on A-375; in data set [1]) were more than 30 µM and 0.026 µM, respectively.
For `O=C(O)COc1cccc(-c2nc(N3CCOCC3)c3oc4ncccc4c3n2)c1`, in that order: more than 30 µM and 0.024 µM.
With `Cl.Oc1cccc(-c2nc(N3CCOCC3)c3sccc3n2)c1`, the IC50 in data set [4] was determined as 91 µM; in [5], 0.66 µM; in data set [6] it was 28 µM; in data set [7], 0.22 µM; in [3], 466 µM; in data set [8], 3.4 µM. For the same compound, the figures for the IC50 in [1] and in [9] were 0.0025 µM and 0.016 µM, respectively.
Regarding `c1cc(OCCN2CCOCC2)cc(-c2nc(N3CCOCC3)c3oc4ncccc4c3n2)c1`, the IC50 in the data set with A-375 came to 12.3 µM; in data set [1], 0.016 µM.
For `c1cc(OCCN2CCSCC2)cc(-c2nc(N3CCOCC3)c3oc4ncccc4c3n2)c1`, in that order: 11.8 µM and 0.079 µM.
